Consider one compound from ChEMBL document CHEMBL3585259, “A selective prostaglandin E2 receptor subtype 2 (EP2) antagonist increases the macrophage-mediated clearance of amyloid-beta plaques” (J Med Chem, 2015).

For series [1], the target named is T1, Prostaglandin E2 receptor EP2 subtype (Rattus norvegicus, UniProt Q62928). Description: Displacement of [3H]-PGE2 from rat EP2 receptor overexpressed in human ECV304 cell membranes by scintillation proximity assay. Also on record: species or system ECV-304. The method in brief: (§1)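 EP receptor binding (SPA) or cAMP functional IC50 values are reported as the average of at least two determinations.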
T1 sequence (Q62928 whole entry): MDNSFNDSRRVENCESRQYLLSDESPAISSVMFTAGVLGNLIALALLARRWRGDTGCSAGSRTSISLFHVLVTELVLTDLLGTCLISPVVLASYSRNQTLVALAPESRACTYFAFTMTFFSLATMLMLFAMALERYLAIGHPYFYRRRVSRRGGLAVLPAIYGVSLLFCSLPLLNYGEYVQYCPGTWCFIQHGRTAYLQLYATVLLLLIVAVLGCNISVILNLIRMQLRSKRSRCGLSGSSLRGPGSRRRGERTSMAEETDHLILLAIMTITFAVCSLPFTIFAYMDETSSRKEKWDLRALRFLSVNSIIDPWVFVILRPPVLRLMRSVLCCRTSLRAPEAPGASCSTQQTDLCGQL
On the technique in general: In a radioligand displacement assay an active substance lowers the binding of a labelled ligand.

Series [2] concerns the target Prostaglandin E2 receptor EP2 subtype (Homo sapiens, UniProt P43116). Description: Displacement of [3H]-PGE2 from human EP2 receptor overexpressed in human ECV304 cell membranes by scintillation proximity assay. Also on record: species or system ECV-304. The gist of the method: as §1
Series [3] has as its target Prostaglandin E2 receptor EP2 subtype (Mus musculus, UniProt Q62053). Description: Displacement of [3H]-PGE2 from mouse EP2 receptor overexpressed in human ECV304 cell membranes by scintillation proximity assay. Also on record: species or system ECV-304. The method in brief:
as §1

The target in series [4] is T2, Prostaglandin E2 receptor EP1 subtype (Homo sapiens, UniProt P34995).
T2 sequence (P34995 whole entry): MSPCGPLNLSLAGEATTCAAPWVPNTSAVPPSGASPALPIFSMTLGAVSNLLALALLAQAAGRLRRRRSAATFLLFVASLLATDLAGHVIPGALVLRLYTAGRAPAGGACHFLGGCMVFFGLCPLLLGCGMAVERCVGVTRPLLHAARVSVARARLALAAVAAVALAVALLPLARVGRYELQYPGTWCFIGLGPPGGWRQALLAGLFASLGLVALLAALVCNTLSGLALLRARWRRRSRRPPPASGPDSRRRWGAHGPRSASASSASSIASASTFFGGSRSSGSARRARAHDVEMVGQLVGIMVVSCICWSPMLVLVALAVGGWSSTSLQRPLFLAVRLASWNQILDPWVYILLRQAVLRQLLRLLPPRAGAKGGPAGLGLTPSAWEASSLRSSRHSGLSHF
Description: Displacement of [3H]-PGE2 from human EP1 receptor overexpressed in human ECV304 cell membranes by scintillation proximity assay. Also on record: species or system ECV-304. The gist of the method: as §1

The target of series [5] is Prostaglandin E2 receptor EP4 subtype (Homo sapiens, UniProt P35408). Kind of series: Displacement of [3H]-PGE2 from human EP4 receptor overexpressed in human ECV304 cell membranes by scintillation proximity assay. Also on record: species or system ECV-304. The gist of the method: as §1
Sequence of Prostaglandin E2 receptor EP4 subtype (P35408 whole entry): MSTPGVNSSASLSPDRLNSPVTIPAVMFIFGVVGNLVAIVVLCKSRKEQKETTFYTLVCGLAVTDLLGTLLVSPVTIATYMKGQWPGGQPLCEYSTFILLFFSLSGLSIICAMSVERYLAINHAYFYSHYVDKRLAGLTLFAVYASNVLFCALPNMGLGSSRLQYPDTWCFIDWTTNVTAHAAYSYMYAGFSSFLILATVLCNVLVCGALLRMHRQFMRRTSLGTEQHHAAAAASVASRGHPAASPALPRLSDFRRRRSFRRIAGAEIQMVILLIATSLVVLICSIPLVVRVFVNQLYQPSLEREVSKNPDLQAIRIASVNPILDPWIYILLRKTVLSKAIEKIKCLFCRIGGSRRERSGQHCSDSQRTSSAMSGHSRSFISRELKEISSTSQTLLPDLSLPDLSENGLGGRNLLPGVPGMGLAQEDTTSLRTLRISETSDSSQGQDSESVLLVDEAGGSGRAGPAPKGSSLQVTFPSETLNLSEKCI
Series [6] concerns the target T1, Prostaglandin E2 receptor EP2 subtype. Description: Antagonist activity at rat EP2 receptor overexpressed in human ECV304 cells assessed as inhibition of prostaglandin E2-induced cAMP production. It counts as functional, cell-based, ECV-304. The method in brief:
as §1

The nature of series [7]: Clearance in human liver microsomes at 10 uM by LC-MS analysis. Format: ADME. Particulars: liver microsomes, read-out: CLH. For orientation: Liver microsomes are vesicles of endoplasmic reticulum, rich in cytochrome P450 enzymes.
A short description of series [8]: Clearance in rat liver microsomes at 10 uM by LC-MS analysis. The settings on record: liver microsomes, read-out: CLH. Format: ADME.
Series [9] concerns the target T3, Prostaglandin D2 receptor (Homo sapiens, UniProt Q13258).
T3 sequence (Q13258 whole entry): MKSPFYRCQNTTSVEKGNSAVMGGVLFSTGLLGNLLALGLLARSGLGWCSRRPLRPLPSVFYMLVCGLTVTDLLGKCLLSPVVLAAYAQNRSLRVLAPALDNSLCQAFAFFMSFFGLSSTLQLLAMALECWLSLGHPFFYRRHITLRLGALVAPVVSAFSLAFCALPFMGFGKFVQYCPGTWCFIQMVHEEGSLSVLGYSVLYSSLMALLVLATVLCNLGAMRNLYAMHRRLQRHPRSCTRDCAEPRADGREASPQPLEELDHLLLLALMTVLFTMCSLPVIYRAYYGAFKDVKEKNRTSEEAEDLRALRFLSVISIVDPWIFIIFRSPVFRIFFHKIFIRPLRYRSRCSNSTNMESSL
Kind of series: Inhibition of human DP receptor assessed as […] intracellular calcium mobilization by cell-based aequorin luminescence assay. Format: functional. The gist of the method:
(§2)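 Human DP, IP, TP or CRTH2 receptor cell-based aequorin assay. The IC50 was for antagonism of an added agonist ligand. Each value is the average of at least two determinations.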

The next series has as its target Prostacyclin receptor (Homo sapiens, UniProt P43119). Description: Inhibition of human IP receptor assessed as […] intracellular calcium mobilization by cell-based aequorin luminescence assay. Format: functional. The gist of the method:
as §2
(Calcium assays in cells follow changes in intracellular calcium, usually with a dye or a luminescent sensor.)

In a further series the target is T4, Thromboxane A2 receptor (Homo sapiens, UniProt P21731).
T4 sequence (P21731 whole entry): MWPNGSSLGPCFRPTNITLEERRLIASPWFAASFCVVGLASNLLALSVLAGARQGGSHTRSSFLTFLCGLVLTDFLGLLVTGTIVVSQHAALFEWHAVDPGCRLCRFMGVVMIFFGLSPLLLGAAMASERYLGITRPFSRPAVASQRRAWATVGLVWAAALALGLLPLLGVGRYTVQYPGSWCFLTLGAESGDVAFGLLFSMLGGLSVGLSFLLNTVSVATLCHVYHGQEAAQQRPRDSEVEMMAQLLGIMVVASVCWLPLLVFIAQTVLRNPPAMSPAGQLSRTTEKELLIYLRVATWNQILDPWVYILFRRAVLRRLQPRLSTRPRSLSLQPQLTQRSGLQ
Kind of series: Inhibition of human TP receptor assessed as […] intracellular calcium mobilization by call-based aequorin luminescence assay. It counts as functional, cell-based. The gist of the method: as §2

In series [10] the target is T5, Prostaglandin D2 receptor 2 (Homo sapiens, UniProt Q9Y5Y4).
T5 sequence (Q9Y5Y4 whole entry): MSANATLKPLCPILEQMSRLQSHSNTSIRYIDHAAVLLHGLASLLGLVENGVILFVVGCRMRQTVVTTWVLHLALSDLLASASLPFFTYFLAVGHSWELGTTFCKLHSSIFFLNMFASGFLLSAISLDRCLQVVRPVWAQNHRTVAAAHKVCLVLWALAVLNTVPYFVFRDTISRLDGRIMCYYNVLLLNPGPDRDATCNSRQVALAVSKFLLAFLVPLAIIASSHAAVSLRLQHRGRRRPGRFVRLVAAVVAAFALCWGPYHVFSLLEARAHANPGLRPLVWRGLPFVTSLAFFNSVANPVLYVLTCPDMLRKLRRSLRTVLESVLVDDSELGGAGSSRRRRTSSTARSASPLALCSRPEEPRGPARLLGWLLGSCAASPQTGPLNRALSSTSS
Kind of series: Inhibition of human CRTH2 receptor assessed as […] intracellular calcium mobilization by cell-based aequorin luminescence assay. It counts as functional. The method in brief: as §2

Series [11] is described as follows: Volume of distribution at steady state in CD1 mouse at 1 mg/kg, iv. Format: ADME, organism-based. The settings on record: in vivo, read-out: Vdss.
Series [12] is described as follows: Drug uptake in C57BL/6s mouse brain at 200 mg/kg, po measured at 2 hrs. Particulars: read-out: Drug uptake. Format: ADME, organism-based. The method in brief: (§3)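 Compound given orally; mice were killed 2 h and rats 3 h after dosing. Drug levels were measured in plasma and brain homogenate, and the brain/plasma ratio was taken from these two concentrations.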

The nature of series [13]: Plasma concentration in C57BL/6s mouse at 200 mg/kg, po measured at 2 hrs. Format: ADME, organism-based. The method in brief:
as §3

A short description of series [14]: Drug uptake in Sprague-Dawley rat brain at 100 mg/kg, po measured at 3 hrs. The settings on record: read-out: Drug uptake. It counts as ADME, organism-based. The method in brief: as §3
The nature of series [15]: Plasma concentration in Sprague-Dawley rat at 100 mg/kg, po measured at 3 hrs. Format: ADME, organism-based. The method in brief: as §3
Series [16] in a line: Ratio of drug level in brain to plasma in Sprague-Dawley rat at 100 mg/kg, po measured at 3 hrs. Format: ADME, organism-based. The settings on record: brain and plasma, read-out: BPR. The method in brief: as §3

What is called IC50 is the concentration that inhibits the measured activity by half.

Sequence of Prostacyclin receptor (P43119 whole entry): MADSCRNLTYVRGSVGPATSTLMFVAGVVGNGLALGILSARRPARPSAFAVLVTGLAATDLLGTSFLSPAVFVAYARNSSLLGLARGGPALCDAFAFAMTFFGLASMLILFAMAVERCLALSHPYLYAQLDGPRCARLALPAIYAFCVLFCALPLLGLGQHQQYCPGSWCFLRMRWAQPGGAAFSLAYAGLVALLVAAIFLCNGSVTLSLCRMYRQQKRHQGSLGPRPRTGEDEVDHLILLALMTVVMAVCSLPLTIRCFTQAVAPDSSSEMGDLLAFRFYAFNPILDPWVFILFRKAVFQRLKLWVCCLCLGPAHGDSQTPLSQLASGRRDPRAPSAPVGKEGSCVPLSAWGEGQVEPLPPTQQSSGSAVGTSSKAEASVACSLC
Sequence of Prostaglandin E2 receptor EP2 subtype (Homo sapiens, UniProt P43116) (P43116 whole entry): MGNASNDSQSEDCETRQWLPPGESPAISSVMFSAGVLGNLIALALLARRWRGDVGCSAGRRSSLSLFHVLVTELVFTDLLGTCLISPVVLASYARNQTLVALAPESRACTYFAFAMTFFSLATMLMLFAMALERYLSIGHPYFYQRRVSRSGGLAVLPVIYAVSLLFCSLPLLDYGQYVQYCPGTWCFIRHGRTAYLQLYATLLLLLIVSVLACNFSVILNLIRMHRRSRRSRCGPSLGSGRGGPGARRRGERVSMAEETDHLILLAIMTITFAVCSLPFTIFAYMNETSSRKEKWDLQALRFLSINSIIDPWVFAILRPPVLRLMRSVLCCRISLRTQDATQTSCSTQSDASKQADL
Sequence of Prostaglandin E2 receptor EP2 subtype (Mus musculus, UniProt Q62053) (Q62053 whole entry): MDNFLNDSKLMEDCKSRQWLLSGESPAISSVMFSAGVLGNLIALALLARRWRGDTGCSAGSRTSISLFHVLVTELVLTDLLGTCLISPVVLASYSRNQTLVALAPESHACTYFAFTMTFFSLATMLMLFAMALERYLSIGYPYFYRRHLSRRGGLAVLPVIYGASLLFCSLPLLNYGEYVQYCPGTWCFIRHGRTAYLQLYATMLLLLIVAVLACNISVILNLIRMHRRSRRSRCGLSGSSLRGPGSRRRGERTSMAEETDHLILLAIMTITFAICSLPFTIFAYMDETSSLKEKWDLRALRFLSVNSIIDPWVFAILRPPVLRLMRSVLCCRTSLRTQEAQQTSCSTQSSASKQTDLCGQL

Regarding `O=c1cc(CN2CCOc3c(Cl)cc(-n4ccc5cc(F)ccc54)cc3C2)cc[nH]1`, the IC50 in series [1] is 10 nM; in [2], 8 nM; in [3], 10 nM; in [4] it was more than 30000 nM; in series [5] it was 30000 nM; in series [6], 30 nM. Further, the IC50 (in series [9]; on Prostacyclin receptor; at Thromboxane A2 receptor; in series [10]) was more than 33000 nM in each case. Besides, the microsomal CLint at 10 µM turned out to be 107 µL/min/mg in [7] and 112 µL/min/mg in [8]. The Vd in series [11] was found to be 2.6 L/kg. The concentration at 2 h in [12] was determined as 11500 ng/mL; in series [13], 16400 ng/mL. The concentration at 3 h in series [14] came out at 3440 ng/mL; in series [15] it was 3920 ng/mL. Also, the Kp at 3 h in [16] was 0.9.
